Results collected from several papers.
Compare with care: the assays were run in different laboratories.
Target: Serine/threonine-protein kinase Nek7 (NEK7, Homo sapiens, UniProt Q8TDX7)

Structure (SMILES) | effect on | action | method | cell line | concentration | endpoint | result
N#CCCc1ccc2c(c1)-c1[nH]c3ccc([N+](=O)[O-])cc3c1CC(=O)N2 | cell-free assay | – | – | – | 0.5 µM | remaining signal | 87.4%
c1ccc(CNc2nc(N3CCOc4ccccc43)nc3c2CCCC3)cc1 | target engagement in cells | inhibitor | chemoproteomics | – | 20 mM | inhibition | -6%
Cc1cnc(NC2CCOCC2)nc1-n1cnc(C(=O)NC(CN)c2cc(F)cc(Cl)c2)c1 (stereo not shown) | enzyme activity | inhibitor | radiometric | – | 1 µM | remaining activity | 99%
O=C1NC(=O)c2cc(Nc3ccc(F)cc3)c(Nc3ccc(F)cc3)cc21 | cell-free assay | – | – | – | 0.5 µM | remaining signal | 103%
COc1cccc2c(NCc3ccccc3)nc(-n3c(N)nc4ccccc43)nc12 | target engagement in cells | inhibitor | chemoproteomics | – | 20 mM | inhibition | -1%
N#Cc1ccc(Nc2ccc3[nH]c(=O)[nH]c3c2)c(Cl)c1 | cell-free assay | – | competition with immobilised ligand | – | 1 µM | remaining binding | 100%
CCN1CCC2(CC1)NC(=O)c1c(c3ccc(Cl)c(Cl)c3n1C)C2C#N (racemic) | thermal stability | – | DSF | – | 10 µM | ΔTm | -0.2 °C
Nc1c(C(=O)NCc2ccc(C(=O)NCCCC3CCCCC3)cc2)cnn1-c1ccccc1 | cell-free assay | – | competition with immobilised ligand | – | 0.1 µM | remaining binding | 99%
CNC(=O)c1cc(Oc2ccc(NC(=O)Nc3ccc(Cl)c(C(F)(F)F)c3)cc2)ccn1 | enzyme activity | inhibitor | – | – | 0.3 µM | inhibition | -9%
Cn1c2c(c3ccc(Cl)c(Cl)c31)C(C#N)C1(CCCC1)NC2=O (stereo not shown) | thermal stability | – | DSF | – | 10 µM | ΔTm | 0 °C
O=C(Nc1cnn(-c2csc(C(=O)NC3COC3)c2)c1)Nc1ccccc1Cl | enzyme activity | inhibitor | – | – | 5 µM | remaining activity | 102%
Cn1c2c(c3ccc(Cl)c(Cl)c31)C(C#N)C1(CCNCC1)NC2=O (racemic) | thermal stability | – | DSF | – | 10 µM | ΔTm | -0.1 °C
CCCOc1ccc(OC)c(F)c1C(=O)c1ccc(C(=O)N[C@@H]2CNC[C@H]2NC(=O)c2ccc3[nH]ncc3c2)cc1 | enzyme activity | inhibitor | – | – | 10 µM | remaining activity | 96%
Cc1ccc(NC(=O)c2ccc(C)c(C(F)(F)F)c2)cc1C#Cc1nn(C2CCC(O)CC2)c2ncnc(N)c12 (stereo not shown) | cell-free assay | – | – | – | 10 µM | remaining signal | 98%
CN1CC(Oc2cnc(C#N)cc2-c2ccn3nc(NC(=O)C4CC4)cc3c2)C1 | enzyme activity | inhibitor | – | – | 1 µM | inhibition | 0%
Cc1ccc(Nc2nccc(N(C)c3ccc4c(C)n(C)nc4c3)n2)cc1S(N)(=O)=O | enzyme activity | inhibitor | – | – | 10 µM | inhibition | -6%

Structure (SMILES) | effect on | action | method | cell line | concentration | endpoint | result
COc1cc(Cl)c(C(=O)N[C@@H](CN[C@H]2CC[C@@H](N)CC2)Cc2ccc(C#N)cc2)cc1-c1ccc(CN[C@H](C)c2ccc(C)cc2)o1 | enzyme activity | inhibitor | – | – | 1 µM | remaining activity | 99%
C[C@@H](c1cccc(C#N)c1)n1cc(Cl)cc(C(N)=O)c1=N | cell-free assay | – | competition with immobilised ligand | – | 1 µM | remaining binding | 89%
CCN(CC)CCNC(=O)c1c(C)[nH]c(/C=C2\C(=O)Nc3ccc(F)cc32)c1C | enzyme activity | inhibitor | – | – | 0.3 µM | inhibition | -8%
Cc1cc(NC(=O)c2cccc3cc(-c4cccc5[nH]nc(N)c45)ccc23)ccc1F | enzyme activity | inhibitor | – | – | 0.1 µM | activity vs control | 96%
Cc1c[nH]c2nccc(Oc3c(F)cc(Nc4cc(Cl)nc(N)n4)cc3F)c12 | cell-free assay | – | competition with immobilised ligand | – | 0.1 µM | remaining binding | 100%
O=C1Nc2ccc(Cl)cc2C1=Cc1cc(Cl)c(O)c(Cl)c1 | cell-free assay | – | – | – | 0.5 µM | remaining signal | 100%
CCN1CCN(Cc2ccc(NC(=O)c3ccc(C)c(Oc4ccnc5[nH]ccc45)c3)cc2C(F)(F)F)CC1 | target engagement in cells | inhibitor | chemoproteomics | A-375 | 0.5 µM | inhibition | -0.545%
CN1CCN(c2cnc3c(C4CCN(C(=O)c5ccc(OC(F)(F)F)cc5N)CC4)ncnc3c2)CC1 | cell-free assay | – | competition with immobilised ligand | – | 1 µM | remaining binding | 100%
Cn1c2c(c3ccc(Cl)c(Cl)c31)C(C#N)C(C)(C)NC2=O (stereo not shown) | thermal stability | – | DSF | – | 10 µM | ΔTm | -0.6 °C
O=c1nc(-c2ccccn2)sc2ccccc12 | binding | – | competition with immobilised ligand | – | 1 µM | remaining binding | 75%
CC(C)(C)c1nc(-c2cccc(NS(=O)(=O)c3c(F)cccc3F)c2F)c(-c2ccnc(N)n2)s1 | enzyme activity | inhibitor | radiometric | – | 1 µM | remaining activity | 42%
O=C(O)[C@H]1[C@H](Cn2nnc3ccccc3c2=O)CC[C@@H]1C(=O)c1ccc(OCCC2CCOCC2)cc1 | cell-free assay | – | competition with immobilised ligand | – | 1 µM | remaining binding | 100%
CC1(C)NC(=O)c2[nH]c3c(Cl)c(Cl)ccc3c2C1C#N (stereo not shown) | thermal stability | – | DSF | – | 10 µM | ΔTm | -0.4 °C
Cc1noc([C@H]2C[C@@H](c3ccc(C(F)(F)F)cc3)CN(C(=O)N3CCS(=O)(=O)C3)C2)n1 | cell-free assay | – | competition with immobilised ligand | – | 1 µM | remaining binding | 100%
Cn1c2c(c3ccc(Cl)c(Cl)c31)C(C#N)C1(CCN(C(=O)OC(C)(C)C)CC1)NC2=O (racemic) | thermal stability | – | DSF | – | 10 µM | ΔTm | 0 °C
